# Laboratory results: ChEMBL document CHEMBL1136943, “Nocathiacin analogs: Synthesis and antibacterial activity of novel water-soluble amides” (Bioorg Med Chem Lett, 2009)
# Legend:
# Staphylococcus aureus [1] = test: Antibacterial activity against Staphylococcus aureus infected in mouse model assessed as reduction of kidney burden iv relative to control
# Staphylococcus aureus [2] = test: Antibacterial activity against Staphylococcus aureus infected in mouse model assessed as reduction of >= 2 log 10 cfu kidney burden; assay type: functional
# Summary of the method: (§1)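 Systemic S. aureus infection mouse model (SATOA). Compounds were given iv; […]. Kidney bacterial burden (cfu) was compared with untreated control. ED99 is the dose giving a reduction of at least 2 log10 cfu in kidney burden.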
# [3] = target: T1, Type-2 angiotensin II receptor (Homo sapiens, UniProt P50052); test: Inhibition of AT2 receptor
# T1 sequence (P50052 whole entry): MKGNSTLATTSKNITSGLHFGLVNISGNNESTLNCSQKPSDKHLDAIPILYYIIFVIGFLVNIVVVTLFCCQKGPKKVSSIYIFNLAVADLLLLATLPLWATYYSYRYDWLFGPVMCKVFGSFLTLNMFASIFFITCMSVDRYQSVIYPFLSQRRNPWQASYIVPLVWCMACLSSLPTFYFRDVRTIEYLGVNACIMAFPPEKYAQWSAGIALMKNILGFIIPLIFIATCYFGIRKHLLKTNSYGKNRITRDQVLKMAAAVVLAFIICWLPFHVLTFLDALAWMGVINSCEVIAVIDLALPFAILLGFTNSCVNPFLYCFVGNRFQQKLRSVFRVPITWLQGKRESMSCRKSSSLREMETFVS
# Summary of the method: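 AT2 IC50 derived from four dose levels per compound, following a published protocol.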
# Enterococcus faecalis = test: Antibacterial activity against Enterococcus faecalis C21560 in liquid culture by turbidity method; assay type: functional
# Summary of the method: (§2)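 MIC is the lowest concentration giving 100% inhibition of bacterial growth in liquid culture, read by turbidity.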
# Staphylococcus aureus [4] = test: Antibacterial activity against Staphylococcus aureus MB2865 in liquid culture by turbidity method; assay type: functional
# Summary of the method: as §2
# Streptococcus pneumoniae = test: Antibacterial activity against Streptococcus pneumoniae CL2883 in liquid culture by turbidity method; assay type: functional
# Summary of the method: as §2
# Staphylococcus aureus [5] = test: Antibacterial activity against Staphylococcus aureus infected in mouse model assessed as reduction of kidney burden at 0.5 mg/kg, iv relative to control; assay type: functional
# Summary of the method: as §1
Compound,Activity (Staphylococcus aureus [1]),ED99 (Staphylococcus aureus [2]),IC50 [3],MIC (Enterococcus faecalis),MIC (Staphylococcus aureus [4]),MIC (Streptococcus pneumoniae),Activity (Staphylococcus aureus [5])
CO/C(C)=C1/NC(=O)[C@H]([C@@H](C)O)NC(=O)c2csc(n2)-c2cc(O)c(-c3nc(C(=O)NCCCN4CCOCC4)cs3)nc2-c2csc(n2)[C@@H]2COC(=O)c3c4c5c(cccc5n3O)COC(=O)[C@@H](O[C@H]3C[C@](C)(O)[C@H](N(C)C)[C@H](C)O3)[C@@H](OC4)[C@H](NC(=O)c3csc1n3)c1nc(cs1)C(=O)N2,4.68,0.24 mg/kg,260 nM,0.016 µg/mL,0.011 µg/mL,0.007 µg/mL,–
CO/C(C)=C1/NC(=O)[C@H]([C@@H](C)O)NC(=O)c2csc(n2)-c2cc(O)c(-c3nc(C(=O)NCCCN4CCN(C)CC4)cs3)nc2-c2csc(n2)[C@@H]2COC(=O)c3c4c5c(cccc5n3O)COC(=O)[C@@H](O[C@H]3C[C@](C)(O)[C@H](N(C)C)[C@H](C)O3)[C@@H](OC4)[C@H](NC(=O)c3csc1n3)c1nc(cs1)C(=O)N2,–,0.13 mg/kg,< 10 nM,0.12 µg/mL,0.015 µg/mL,0.00095 µg/mL,5.8
